Measured values as given in ChEMBL document CHEMBL1125307, “Novel 1,2,4-oxadiazoles and 1,2,4-thiadiazoles as dual 5-lipoxygenase and cyclooxygenase inhibitors” (J Med Chem, 1992).
Calls of active or inactive are those of the source. The calls are words filed in the database; no cut-off is given here.

Tests used:
[1] = target: T1, Polyunsaturated fatty acid 5-lipoxygenase (Rattus norvegicus, UniProt P12527); assay: Inhibitory activity against 5-Lipoxygenase
T1 sequence (P12527 whole entry): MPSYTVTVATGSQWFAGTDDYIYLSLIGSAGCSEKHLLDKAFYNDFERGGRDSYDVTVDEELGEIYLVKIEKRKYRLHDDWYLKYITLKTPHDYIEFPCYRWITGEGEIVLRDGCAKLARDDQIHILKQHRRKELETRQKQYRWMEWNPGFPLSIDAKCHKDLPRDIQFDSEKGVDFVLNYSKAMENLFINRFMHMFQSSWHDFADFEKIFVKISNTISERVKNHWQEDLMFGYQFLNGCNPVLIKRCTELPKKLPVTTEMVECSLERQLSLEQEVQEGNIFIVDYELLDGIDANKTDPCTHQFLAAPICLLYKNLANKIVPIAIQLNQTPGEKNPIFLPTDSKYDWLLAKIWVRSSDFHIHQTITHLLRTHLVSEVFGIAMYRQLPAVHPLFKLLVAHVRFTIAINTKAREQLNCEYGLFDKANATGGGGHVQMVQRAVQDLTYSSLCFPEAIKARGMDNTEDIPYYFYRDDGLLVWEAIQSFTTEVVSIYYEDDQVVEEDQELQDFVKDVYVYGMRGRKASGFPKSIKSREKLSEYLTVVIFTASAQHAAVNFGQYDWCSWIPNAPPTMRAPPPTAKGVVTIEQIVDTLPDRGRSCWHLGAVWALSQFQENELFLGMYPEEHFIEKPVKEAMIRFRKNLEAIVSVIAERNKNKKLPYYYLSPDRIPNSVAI
In short: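 Rat basophilic leukemia RBL-1 cells were grown in suspension in MEM with 12% FBS, washed, and resuspended at 2×10^6 cells/mL in PBS pH 7.4 with 1.0 mM calcium. Compound in DMSO was preincubated 10 min at room temperature, then 5 μM A23187 was added for 7 min at 37 °C. LTB₄ in the supernatant was measured by RIA at 0.10–10.0 μM. IC50 was determined by linear regression.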

Cyclooxygenase = target: T2, Cyclooxygenase (Rattus norvegicus, UniProt P35355+Q63921); assay: Evaluated in vitro for its inhibitory activity against Prostaglandin G/H synthase; assay type: protein assay
T2 sequence (P35355 whole entry): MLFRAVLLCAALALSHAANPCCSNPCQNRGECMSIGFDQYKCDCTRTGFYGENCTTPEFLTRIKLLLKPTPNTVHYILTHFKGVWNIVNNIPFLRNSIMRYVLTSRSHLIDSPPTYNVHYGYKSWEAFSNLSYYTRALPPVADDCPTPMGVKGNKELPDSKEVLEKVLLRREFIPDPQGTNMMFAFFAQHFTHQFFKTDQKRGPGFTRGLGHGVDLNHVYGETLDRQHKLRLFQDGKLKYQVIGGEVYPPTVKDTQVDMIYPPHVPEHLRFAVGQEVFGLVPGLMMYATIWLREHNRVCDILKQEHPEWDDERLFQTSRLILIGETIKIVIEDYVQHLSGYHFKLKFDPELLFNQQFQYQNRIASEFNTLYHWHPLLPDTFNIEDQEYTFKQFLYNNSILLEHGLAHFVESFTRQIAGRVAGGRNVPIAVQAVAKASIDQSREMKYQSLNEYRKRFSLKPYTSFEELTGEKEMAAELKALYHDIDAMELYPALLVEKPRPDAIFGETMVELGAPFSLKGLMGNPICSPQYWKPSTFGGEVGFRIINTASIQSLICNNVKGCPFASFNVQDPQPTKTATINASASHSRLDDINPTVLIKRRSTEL
T2 sequence (Q63921 whole entry): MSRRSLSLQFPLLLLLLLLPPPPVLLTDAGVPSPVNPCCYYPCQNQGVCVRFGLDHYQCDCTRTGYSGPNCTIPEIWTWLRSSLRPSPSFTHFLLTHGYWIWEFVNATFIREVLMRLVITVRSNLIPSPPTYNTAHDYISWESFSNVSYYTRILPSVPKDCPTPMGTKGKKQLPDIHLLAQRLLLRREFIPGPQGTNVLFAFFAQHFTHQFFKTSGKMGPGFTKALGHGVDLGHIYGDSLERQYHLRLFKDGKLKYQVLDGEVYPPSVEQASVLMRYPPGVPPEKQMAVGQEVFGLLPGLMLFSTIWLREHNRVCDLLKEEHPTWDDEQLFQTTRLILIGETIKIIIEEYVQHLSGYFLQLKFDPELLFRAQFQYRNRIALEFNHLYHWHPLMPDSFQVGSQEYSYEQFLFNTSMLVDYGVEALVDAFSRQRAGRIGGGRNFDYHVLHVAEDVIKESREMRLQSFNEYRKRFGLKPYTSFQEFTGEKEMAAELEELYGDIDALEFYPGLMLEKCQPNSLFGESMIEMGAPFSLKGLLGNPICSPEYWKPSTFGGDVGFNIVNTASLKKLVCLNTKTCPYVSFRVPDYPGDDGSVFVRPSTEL

Rattus norvegicus [2] = assay: Compound was evaluated for the antiinflammatory activity by taking the percentage inhibition of edema in the carrageenan foot-pad edema test at the dose of 30 mg/kg; N=Inactive, <25% inhibition; assay type: functional, organism-based; design: dose 30 mg/kg
In short: (§1)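 Male Wistar rats dosed orally (0.5% HPMC/0.2% Tween 80 or Labrafils, 10 mL/kg) 1 h before subplantar injection of 0.10 mL 1% carrageenan into right hind paw under light anesthesia. Paw volume by mercury plethysmography at challenge and 5 h later; percent inhibition ± SEM versus vehicle group. Doses 10.0 and 30.0 mg/kg po, 7-14 rats per dose.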

Rattus norvegicus [3] = species on record: Rattus norvegicus; assay: Ratio of IC50 against 5-LO and COX
In short: (§2)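 In ionophore-stimulated RBL-1 cells (2×10^6/mL, PBS with 1.0 mM Ca, 10 min compound preincubation at room temperature, 5 μM A23187 for 7 min at 37 °C), supernatant LTB₄ (5-LO) and PGF₂α (CO) were each quantified by RIA over 0.10–10.0 μM. IC50s came from linear regression, and the ratio is the 5-LO IC50 over the CO IC50.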

Rattus norvegicus [4] = assay: Compound was evaluated for the antiinflammatory activity by taking the percentage inhibition of edema in the carrageenan foot-pad edema test at the dose of 10 mg/kg; assay type: functional; in short: as §1
Rattus norvegicus [5] = assay: Compound was evaluated for the antiinflammatory activity by taking the percentage inhibition of edema in the carrageenan foot-pad edema test at the dose of 30 mg/kg; assay type: functional; in short: as §1
Rattus norvegicus [6] = assay: Compound was evaluated for th antiinflammatory activity administering through oral route by taking the inhibitory dose of induced edema in the mycobacterium foot-pad edema test; assay type: functional
Rattus norvegicus [7] = assay: Evaluated for the percent rats with ulcers at the dose of 200 mg/kg (number of animals used per group in the experiment are 10 ); assay type: functional
In short: (§3)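 Male outbred Wistar rats (100-250 g) fasted 24 h, given compound orally in 0.5% HPMC (2 mL/kg), then denied food and water 6 more h. Killed with CO2; stomachs opened along greater curvature and scored for ulcers. Percent of rats with ulcers per dose; up to 200 mg/kg po, 10 rats per dose.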

Rattus norvegicus [8] = assay: Evaluated for the antiinflammatory activity by measuring the dose (po) which inhibited Mycobacterium induced foot-pad edema in rats; assay type: functional
Rattus norvegicus [9] = assay: Evaluated for the antiinflammatory activity by measuring the percentage inhibition of edema in the carrageenan foot-pad edema test at the dose of 10 mg/kg; assay type: functional; in short: as §1
Rattus norvegicus [10] = assay: Evaluated for the antiinflammatory activity by measuring the percentage inhibition of edema in the carrageenan foot-pad edema test at the dose of 30 mg/kg; assay type: functional; in short: as §1
Rattus norvegicus [11] = assay: Compound was evaluated for the percent rats with ulcers at the dose of 36 mg/kg (number of animals used per group in the experiment are 10 ); assay type: functional; in short: as §3
Rattus norvegicus [12] = assay: Compound was evaluated for the percent rats with ulcers at the dose of 30 mg/kg (number of animals used per group in the experiment are 10 ); assay type: functional; in short: as §3
Rattus norvegicus [13] = species on record: Rattus norvegicus; assay: Ratio of IC50 against 5-LO to that of CO enzyme.; in short: as §2
[14] = target: T1, Polyunsaturated fatty acid 5-lipoxygenase; assay: Evaluated in vitro for its inhibitory activity against 5-lipoxygenase

Row | Structure (SMILES) | IC50 [1] | IC50 (Cyclooxygenase) | inhibition (Rattus norvegicus [2]) | Ratio (Rattus norvegicus [3]) | inhibition in vivo at 10 mg/kg (Rattus norvegicus [4]) | inhibition in vivo at 30 mg/kg (Rattus norvegicus [5]) | ID40 (Rattus norvegicus [6]) | Activity (Rattus norvegicus [7]) | ID40 (Rattus norvegicus [8]) | inhibition in vivo at 10 mg/kg (Rattus norvegicus [9]) | inhibition in vivo at 30 mg/kg (Rattus norvegicus [10]) | Activity (Rattus norvegicus [11]) | Activity (Rattus norvegicus [12]) | Ratio (Rattus norvegicus [13]) | IC50 [14]
1 | CC(C)(C)c1cc(-c2nc(CCl)no2)cc(C(C)(C)C)c1O | 780 nM | 100 nM | inactive | 7.8 | – | – | – | – | – | – | – | – | – | – | –
2 | CC(C)(C)c1cc(-c2nnc(S)s2)cc(C(C)(C)C)c1O.C[N+](C)(C)CC[O-] | 2800 nM | 800 nM | – | 3.5 | 49.9% | 47.9% | 7.7 mg/kg | 0% | – | – | – | – | – | – | –
3 | Cc1ccc(Cl)c(Nc2ccccc2C(=O)[O-])c1Cl.O.[Na+] [MECLOFENAMATE SODIUM] | – | – | – | – | – | – | – | – | 0.4 mg/kg | 34.4% | 40.8% | 50% | – | – | –
4 | CC(C)(C)c1cc(C2CCOC2=O)cc(C(C)(C)C)c1O (configuration not stated) | – | 150 nM | – | – | – | – | – | – | 3.7 mg/kg | 16.6% | 28.4% | – | 30% | 17 | 2500 nM
